In ChEMBL document CHEMBL4428066, “Small Molecule Reversible Inhibitors of Bruton's Tyrosine Kinase (BTK): Structure-Activity Relationships Leading to the Identification of 7-(2-Hydroxypropan-2-yl)-4-[2-methyl-3-(4-oxo-3,4-dihydroquinazolin-3-yl)phenyl]-9H-carbazole-1-carboxamide (BMS-935177)” (J Med Chem, 2016):
Converted amounts (≈) assume the structure as drawn. The source made the active and inactive calls. The rule behind the calls is not given here.

Assays:
[1] = biological target: Tyrosine-protein kinase JAK2 (Homo sapiens, UniProt O60674); test: Inhibition of partial length human JAK2 expressed in bacterial system
[2] = AUC (0 to 24 hrs) in Balb/C mouse at 10 mg/kg, po; assay type: ADME, organism-based; design: time < 24 hr, dose 10 mg/kg, route oral; details: in vivo
Method in brief: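 Male Balb/C mice dosed orally once at 10 mg/kg in PEG300/TPGS/ethanol (90/5/5 v/v/v).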

[3] = biological target: Tyrosine-protein kinase Blk (Homo sapiens, UniProt P51451); test: Inhibition of BLK (unknown origin) expressed in bacterial system
[4] = biological target: Tyrosine-protein kinase Lyn (Homo sapiens, UniProt P07948); test: Inhibition of partial length human LYN expressed in bacterial system
[5] = biological target: Tyrosine-protein kinase BTK (Mus musculus, UniProt P35991); test: Inhibition of BTK in mouse whole blood assessed as suppression of BCR/anti-IgM stimulated CD69 surface expression on B cells after 18 hrs by FACS analysis; assay type: tissue-based
Method in brief: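 Mouse whole blood stimulated through the BCR; CD69 on the B-cell surface read by FACS with gating on B cells. IC50 reported as mean ± standard deviation of three determinations.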

Salmonella typhimurium = test: Mutagenic activity in Salmonella typhimurium by AMES test; assay type: toxicity, organism-based; details: salmonella enterica subsp. enterica serovar typhimurium
Cytochrome P450 2D6 = Cytochrome P450 2D6 (Homo sapiens, UniProt P10635); test: Inhibition of human liver microsomes CYP2D6 after 30 mins in presence of NADPH; assay type: ADME
Cytochrome P450 3A4 = Cytochrome P450 3A4 (Homo sapiens, UniProt P08684); test: Inhibition of human liver microsomes CYP3A4 after 30 mins in presence of NADPH; assay type: ADME
Cytochrome P450 2C8 = Cytochrome P450 2C8 (Homo sapiens, UniProt P10632); test: Inhibition of human liver microsomes CYP2C8 after 30 mins in presence of NADPH; assay type: ADME
[6] = Aqueous solubility of the compound; assay type: physicochemical; details: aqueous medium
[7] = Solubility of the compound in fed state simulated intestinal fluid; assay type: physicochemical
[8] = Permeability of the compound at pH 5.5 by PAMPA; assay type: ADME; details: read-out: permeability
[9] = Passive permeability from apical to basolateral side in human Caco2 cells; assay type: ADME, cell-based; details: Caco-2, read-out: permeability
[10] = Passive permeability from basolateral to apical side in human Caco2 cells; assay type: ADME, cell-based; details: Caco-2, read-out: permeability
Mus musculus [11] = test: Time required for plasma concentration to reach above in vitro BCR-stimulated CD69 expression IC50 in Balb/C mouse KLH antibody response model at 5 to 45 mg/kg, po qd for 14 days; assay type: ADME, organism-based; details: in vivo, 336 h
Mus musculus [12] = test: Antiarthritic activity in po dosed CIA DBA/1 mouse model assessed as reduction of disease severity after 21 days; assay type: functional, organism-based
Mus musculus [13] = test: Time required for plasma concentration to reach above in vitro BCR/IgM/IgG-stimulated CD69 expression mouse whole blood IC50 in DBA/1 mouse CIA model at 10 mg/kg administered daily through oral gavage starting on day of primary immunization; assay type: ADME, organism-based; details: in vivo
Mus musculus [14] = test: Antiarthritic activity in DBA/1 mouse model of collagen-induced arthritis inflammation assessed reduction in disease severity at 20 to 30 mg/kg, po dosing daily starting on day of primary immunization; assay type: functional; design: scale not given: the % may be the effect or the level left
Mus musculus [15] = test: Time required for plasma concentration to reach above in vitro BCR/IgM/IgG-stimulated CD69 expression mouse whole blood IC50 in DBA/1 mouse CIA model at 20 mg/kg administered daily through oral gavage starting on day of primary immunization; assay type: ADME, organism-based; details: in vivo
Mus musculus [16] = test: Antiarthritic activity in DBA/1 mouse model of collagen-induced arthritis inflammation assessed as protection against bone mass loss dosed daily and orally beginning on day of primary immunization by microcomputed tomography imaging analysis; assay type: functional, organism-based
Mus musculus [17] = test: Antiarthritic activity in DBA/1 mouse model of collagen-induced arthritis inflammation assessed as presence of presence of recognizable small individual bones at foot and ankle at 20 mg/kg, po dosed daily beginning on day of primary immunization by microcomputed tomography imaging analysis; assay type: functional, organism-based
Mus musculus [18] = test: Antiarthritic activity in Balb/C mouse model of anti-collagen antibody-induced arthritis assessed as reduction in paw clinical scores at 30 mg/kg, po dosed daily for 3 days followed by LPS challenge; assay type: functional, organism-based
[19] = Plasma clearance in mouse at 2 mg/kg, iv through bolus administration after 0.05 to 24 hrs by LC/MS/MS analysis; assay type: ADME, organism-based
[20] = Tmax in Sprague-Dawley rat plasma at 5 mg/kg, administered through oral gavage by LC/MS/MS analysis; assay type: ADME, organism-based
[21] = Half life in Sprague-Dawley rat plasma at 2 mg/kg, iv through bolus administration by LC/MS/MS analysis; assay type: ADME, organism-based
[22] = Volume of distribution in steady state in Sprague-Dawley rat at 2 mg/kg, iv through bolus administration by LC/MS/MS analysis; assay type: ADME, organism-based; details: in vivo, read-out: Vdss
[23] = Oral bioavailability in Sprague-Dawley rat at 5 mg/kg by LC/MS/MS analysis; assay type: ADME, organism-based; details: in vivo
[24] = Cmax in Beagle dog plasma at 2 mg/kg, administered through oral gavage after 0.25 to 48 hrs by LC/MS/MS analysis; assay type: ADME, organism-based, Canis lupus familiaris; design: dose 2 mg/kg, route oral
[25] = Tmax in Beagle dog plasma at 2 mg/kg, administered through oral gavage after 0.25 to 48 hrs by LC/MS/MS analysis; assay type: ADME, organism-based, Canis lupus familiaris
[26] = Half life in Beagle dog plasma at 2 mg/kg, iv through bolus administration after 0.167 to 48 hrs by LC/MS/MS analysis; assay type: ADME, organism-based, Canis lupus familiaris
[27] = Plasma clearance in Beagle dog at 2 mg/kg, iv through bolus administration after 0.167 to 48 hrs by LC/MS/MS analysis; assay type: ADME, organism-based, Canis lupus familiaris
[28] = Volume of distribution in steady state in Beagle dog at 2 mg/kg, iv through bolus administration after 0.167 to 48 hrs by LC/MS/MS analysis; assay type: ADME, organism-based, Canis lupus familiaris; details: in vivo, read-out: Vdss
[29] = Oral bioavailability in Beagle dog at 2 mg/kg after 0.25 to 48 hrs by LC/MS/MS analysis; assay type: ADME, organism-based, Canis lupus familiaris; details: in vivo
[30] = Cmax in cynomolgus monkey plasma at 2 mg/kg, administered through oral gavage after 0.25 to 48 hrs by LC/MS/MS analysis; assay type: ADME, organism-based, Macaca fascicularis; design: dose 2 mg/kg, route oral
[31] = Half life in cynomolgus monkey plasma at 2 mg/kg, iv through bolus administration after 0.167 to 48 hrs by LC/MS/MS analysis; assay type: ADME, organism-based, Macaca fascicularis
[32] = Plasma clearance in cynomolgus monkey at 2 mg/kg, iv through bolus administration after 0.167 to 48 hrs by LC/MS/MS analysis; assay type: ADME, organism-based, Macaca fascicularis
[33] = Volume of distribution in steady state in cynomolgus monkey at 2 mg/kg, iv through bolus administration after 0.167 to 48 hrs by LC/MS/MS analysis; assay type: ADME, organism-based, Macaca fascicularis; details: in vivo, read-out: Vdss
Mus musculus [34] = test: Antiarthritic activity in DBA/1 mouse model of collagen-induced arthritis inflammation assessed reduction in incidence of clinically evident disease dosed daily and orally beginning on day of primary immunization; assay type: functional, organism-based

Chain of Tyrosine-protein kinase BTK (P35991 whole entry): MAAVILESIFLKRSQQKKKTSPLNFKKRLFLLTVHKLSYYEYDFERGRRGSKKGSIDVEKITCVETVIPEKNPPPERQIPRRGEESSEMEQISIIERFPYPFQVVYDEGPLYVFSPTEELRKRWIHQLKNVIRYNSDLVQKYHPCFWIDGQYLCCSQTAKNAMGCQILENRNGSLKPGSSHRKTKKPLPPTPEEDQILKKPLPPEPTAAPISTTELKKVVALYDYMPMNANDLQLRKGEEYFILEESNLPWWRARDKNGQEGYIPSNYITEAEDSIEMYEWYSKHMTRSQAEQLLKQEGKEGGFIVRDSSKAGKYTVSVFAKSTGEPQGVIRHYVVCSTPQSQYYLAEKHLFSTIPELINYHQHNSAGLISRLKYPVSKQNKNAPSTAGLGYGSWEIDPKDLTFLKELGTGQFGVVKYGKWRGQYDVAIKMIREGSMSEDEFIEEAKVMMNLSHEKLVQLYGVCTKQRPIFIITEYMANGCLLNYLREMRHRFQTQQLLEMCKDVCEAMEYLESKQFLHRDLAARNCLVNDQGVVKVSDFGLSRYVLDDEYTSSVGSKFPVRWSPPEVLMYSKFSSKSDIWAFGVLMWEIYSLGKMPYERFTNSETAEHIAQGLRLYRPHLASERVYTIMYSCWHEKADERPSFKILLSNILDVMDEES
Chain of Tyrosine-protein kinase Lyn (P07948 whole entry): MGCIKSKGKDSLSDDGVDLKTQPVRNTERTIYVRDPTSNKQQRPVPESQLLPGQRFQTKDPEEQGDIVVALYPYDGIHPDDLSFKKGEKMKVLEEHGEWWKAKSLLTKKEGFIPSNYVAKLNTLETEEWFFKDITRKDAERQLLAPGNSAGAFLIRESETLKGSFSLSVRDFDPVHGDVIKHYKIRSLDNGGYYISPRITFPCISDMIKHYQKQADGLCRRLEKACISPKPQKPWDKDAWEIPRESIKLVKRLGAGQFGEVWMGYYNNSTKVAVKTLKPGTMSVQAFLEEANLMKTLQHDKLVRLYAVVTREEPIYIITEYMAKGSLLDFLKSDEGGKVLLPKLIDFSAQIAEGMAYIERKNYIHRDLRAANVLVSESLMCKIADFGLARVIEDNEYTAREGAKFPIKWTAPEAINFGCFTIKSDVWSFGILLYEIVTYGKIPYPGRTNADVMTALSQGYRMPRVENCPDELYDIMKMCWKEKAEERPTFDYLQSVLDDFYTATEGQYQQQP
Chain of Cytochrome P450 2D6 (P10635 whole entry): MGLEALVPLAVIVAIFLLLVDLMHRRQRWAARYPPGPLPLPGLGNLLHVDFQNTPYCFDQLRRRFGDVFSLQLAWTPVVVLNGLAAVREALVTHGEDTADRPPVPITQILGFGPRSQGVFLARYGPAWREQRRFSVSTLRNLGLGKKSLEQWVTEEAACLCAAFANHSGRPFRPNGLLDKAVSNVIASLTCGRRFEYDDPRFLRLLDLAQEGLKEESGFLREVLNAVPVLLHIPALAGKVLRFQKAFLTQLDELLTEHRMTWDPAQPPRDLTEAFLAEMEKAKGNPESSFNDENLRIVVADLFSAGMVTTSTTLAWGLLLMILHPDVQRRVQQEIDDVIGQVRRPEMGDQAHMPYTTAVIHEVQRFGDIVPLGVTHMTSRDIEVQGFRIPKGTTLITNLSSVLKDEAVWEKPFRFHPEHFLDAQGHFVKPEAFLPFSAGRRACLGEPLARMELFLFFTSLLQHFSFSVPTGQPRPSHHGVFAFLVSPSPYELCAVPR
Chain of Cytochrome P450 2C8 (P10632 whole entry): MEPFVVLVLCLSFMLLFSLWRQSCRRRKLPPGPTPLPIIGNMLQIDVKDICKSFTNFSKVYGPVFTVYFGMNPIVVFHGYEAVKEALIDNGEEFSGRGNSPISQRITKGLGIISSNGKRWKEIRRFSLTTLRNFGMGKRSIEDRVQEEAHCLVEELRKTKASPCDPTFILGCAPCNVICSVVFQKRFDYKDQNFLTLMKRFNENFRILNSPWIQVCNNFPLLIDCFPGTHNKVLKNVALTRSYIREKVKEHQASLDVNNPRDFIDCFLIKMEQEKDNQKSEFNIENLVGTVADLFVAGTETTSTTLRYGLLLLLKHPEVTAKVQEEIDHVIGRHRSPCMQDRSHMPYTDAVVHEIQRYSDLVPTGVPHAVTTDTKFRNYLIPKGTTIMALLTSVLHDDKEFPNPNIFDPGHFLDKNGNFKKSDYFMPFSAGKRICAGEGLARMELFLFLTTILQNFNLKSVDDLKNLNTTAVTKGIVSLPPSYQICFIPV
Chain of Cytochrome P450 3A4 (P08684 whole entry): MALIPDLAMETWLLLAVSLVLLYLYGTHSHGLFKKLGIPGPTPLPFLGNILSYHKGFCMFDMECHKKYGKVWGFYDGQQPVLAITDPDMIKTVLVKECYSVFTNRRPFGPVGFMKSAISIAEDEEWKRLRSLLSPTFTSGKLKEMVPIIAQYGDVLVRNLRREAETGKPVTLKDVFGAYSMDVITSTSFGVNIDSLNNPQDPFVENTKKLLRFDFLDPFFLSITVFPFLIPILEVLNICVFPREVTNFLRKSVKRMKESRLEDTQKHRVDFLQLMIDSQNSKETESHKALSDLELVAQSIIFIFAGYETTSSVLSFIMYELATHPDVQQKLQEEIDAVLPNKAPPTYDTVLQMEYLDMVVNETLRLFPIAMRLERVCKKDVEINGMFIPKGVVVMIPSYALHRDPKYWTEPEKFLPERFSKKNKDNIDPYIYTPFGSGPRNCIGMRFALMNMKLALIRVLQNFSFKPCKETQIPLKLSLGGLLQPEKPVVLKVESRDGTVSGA
Chain of Tyrosine-protein kinase Blk (P51451 whole entry): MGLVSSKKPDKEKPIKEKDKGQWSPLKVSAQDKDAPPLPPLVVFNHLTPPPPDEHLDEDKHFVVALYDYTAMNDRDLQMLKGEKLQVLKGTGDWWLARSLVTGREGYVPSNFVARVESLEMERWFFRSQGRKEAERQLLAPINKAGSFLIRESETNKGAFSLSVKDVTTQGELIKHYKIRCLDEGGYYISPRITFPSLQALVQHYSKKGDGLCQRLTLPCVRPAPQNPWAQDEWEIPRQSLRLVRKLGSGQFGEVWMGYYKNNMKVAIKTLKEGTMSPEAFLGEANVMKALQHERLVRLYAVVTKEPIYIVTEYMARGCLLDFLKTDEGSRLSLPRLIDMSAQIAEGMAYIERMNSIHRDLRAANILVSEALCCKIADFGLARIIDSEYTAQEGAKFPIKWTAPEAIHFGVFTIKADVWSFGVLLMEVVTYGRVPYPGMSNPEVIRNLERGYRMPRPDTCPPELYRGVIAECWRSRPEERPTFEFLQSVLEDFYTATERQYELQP
Chain of Tyrosine-protein kinase JAK2 (O60674 whole entry): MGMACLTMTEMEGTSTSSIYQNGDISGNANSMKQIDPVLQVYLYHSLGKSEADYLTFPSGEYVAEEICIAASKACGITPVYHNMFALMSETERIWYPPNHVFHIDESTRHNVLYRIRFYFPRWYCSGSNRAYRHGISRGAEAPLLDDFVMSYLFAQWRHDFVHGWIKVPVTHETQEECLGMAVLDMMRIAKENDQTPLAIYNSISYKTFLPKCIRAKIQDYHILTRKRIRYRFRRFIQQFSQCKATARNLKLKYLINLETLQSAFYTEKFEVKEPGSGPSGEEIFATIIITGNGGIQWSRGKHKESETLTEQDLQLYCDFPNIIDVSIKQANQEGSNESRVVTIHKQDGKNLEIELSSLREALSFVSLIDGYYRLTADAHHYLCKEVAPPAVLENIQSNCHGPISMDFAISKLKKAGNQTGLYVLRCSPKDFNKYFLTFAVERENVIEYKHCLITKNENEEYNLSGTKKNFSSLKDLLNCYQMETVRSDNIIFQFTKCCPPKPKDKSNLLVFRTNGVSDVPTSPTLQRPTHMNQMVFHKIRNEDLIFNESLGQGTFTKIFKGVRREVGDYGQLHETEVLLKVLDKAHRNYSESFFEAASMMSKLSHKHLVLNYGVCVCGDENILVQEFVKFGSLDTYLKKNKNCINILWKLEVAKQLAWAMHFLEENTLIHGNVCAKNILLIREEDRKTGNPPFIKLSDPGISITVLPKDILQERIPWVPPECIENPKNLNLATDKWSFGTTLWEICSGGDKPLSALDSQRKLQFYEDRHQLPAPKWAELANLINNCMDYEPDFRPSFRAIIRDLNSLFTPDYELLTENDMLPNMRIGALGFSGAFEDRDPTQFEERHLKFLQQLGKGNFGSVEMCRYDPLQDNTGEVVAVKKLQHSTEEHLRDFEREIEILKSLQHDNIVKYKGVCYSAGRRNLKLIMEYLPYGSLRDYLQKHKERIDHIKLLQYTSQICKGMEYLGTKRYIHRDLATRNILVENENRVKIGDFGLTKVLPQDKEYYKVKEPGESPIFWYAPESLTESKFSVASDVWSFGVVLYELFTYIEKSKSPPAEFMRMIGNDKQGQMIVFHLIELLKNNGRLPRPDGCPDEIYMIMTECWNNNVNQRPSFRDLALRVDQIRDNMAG

Cc1c(-c2ccc(C(N)=O)c3[nH]c4cc(C(C)(C)O)ccc4c23)cccc1-n1cnc2ccccc2c1=O
IC50 [1]: 0.37 µM | AUC(0-t) at 24 h [2]: 80 µM·h | IC50 [3]: 0.02 µM | IC50 [4]: 0.16 µM | IC50 [5]: 2.06 µM | Activity (Salmonella typhimurium): Non-Toxic | IC50 (Cytochrome P450 2D6): > 40 µM | IC50 (Cytochrome P450 3A4): > 40 µM | IC50 (Cytochrome P450 2C8): > 8 µM | solubility [6]: < 0.001 mg/mL | solubility [7]: 0.06 mg/mL (≈ 119 µM) | Papp [8]: 876 nm/s | Papp A→B [9]: < 15 nm/s | Papp B→A [10]: 122 nm/s | Time (Mus musculus [11]): 5 h | Activity (Mus musculus [12]): Dose-dependent effect | Time (Mus musculus [13]): 12 h | Activity (Mus musculus [14]): 85 - 90% | Time (Mus musculus [15]): 20 h | Activity (Mus musculus [16]): Dose-dependent effect | Activity (Mus musculus [17]): Active | Activity (Mus musculus [18]): Active | clearance [19]: 0.294 L/h/kg | Tmax [20]: 5 h | half-life [21]: 5.1 h | Vd [22]: 2.6 L/kg | bioavailability [23]: 84% | Cmax [24]: 1.2 µM | Tmax [25]: 1.6 h | half-life [26]: 10.4 h | clearance [27]: 0.222 L/h/kg | Vd [28]: 3.2 L/kg | bioavailability [29]: 100% | Cmax [30]: 4.8 µM | half-life [31]: 10.6 h | clearance [32]: 0.126 L/h/kg | Vd [33]: 1.6 L/kg | Activity (Mus musculus [34]): Dose-dependent effect
